# From ChEMBL document CHEMBL1131807, “Synthesis and in vitro evaluation of novel highly potent coumarin inhibitors of gyrase B” (1999)
# Key:
# Type in all cases: functional
# Streptococcus pyogenes [1] = experiment: Antibacterial activity against Streptococcus pyogenes 02A1UC1 strain
# How it was run: (§1)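 MIC measured by twofold serial dilution in broth microdilution format and read after 24 hours of incubation. The resistance phenotype of each strain (ofloxacin, oxacillin, erythromycin, novobiocin, teicoplanin or vancomycin) was recorded alongside.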
# Staphylococcus aureus [2] = experiment: Antibacterial activity against ofloxacin, oxacillin and erythromycin resistant Staphylococcus aureus strain 011GO76
# How it was run: (§2)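 MIC in µg/mL by twofold broth microdilution, read after 24 h incubation. Resistance phenotypes of the strains are as listed for each strain (ofloxacin, oxacillin, erythromycin, teicoplanin, vancomycin).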
# Staphylococcus aureus [3] = experiment: Antibacterial activity against Staphylococcus aureus novobiocin resistant strain 011HT1; how it was run: as §1
# Enterococcus faecium = experiment: Antibacterial activity against vancomycin, teicoplanin and erythromycin resistant Enterococcus faecium 02D31P2 strain; how it was run: as §2
# Staphylococcus aureus [4] = experiment: Antibacterial activity against Staphylococcus aureus 011HT3 strain; how it was run: as §1
# [5] = tested on: Staphylococcus epidermidis; experiment: Antibacterial activity against oxacillin and teicoplanin resistant Staphylococcus epidermidis 012GO39 strain; how it was run: as §2
# Streptococcus pyogenes [6] = experiment: Compound was evaluated for antibacterial activity, against Streptococcus pyogenes 02A1UC1 strain; how it was run: as §1
# [7] = tested on: Staphylococcus epidermidis; experiment: Compound was evaluated for antibacterial activity, against oxacillin and teicoplanin resistant Staphylococcus epidermidis 012GO39 strain; how it was run: as §2
structure (smiles),measurement,setting,value
CO[C@@H]1[C@@H](OC(=O)c2ccc(C)[nH]2)[C@@H](O)[C@H](Oc2ccc3c(O)c(C(=O)Nc4ccccc4)c(=O)oc3c2C)OC1(C)C,MIC,Streptococcus pyogenes [1],0.6 µg/mL
same,MIC,Staphylococcus aureus [2],0.08 µg/mL
same,MIC,Staphylococcus aureus [3],1.2 µg/mL
same,MIC,Enterococcus faecium,> 40 µg/mL
same,MIC,Staphylococcus aureus [4],< 0.04 µg/mL
same,MIC,[5],< 0.04 µg/mL
CO[C@@H]1[C@@H](OC(=O)c2ccc(C)[nH]2)[C@@H](O)[C@H](Oc2ccc3c(O)c(C(=O)NCCN(C)C)c(=O)oc3c2C)OC1(C)C,MIC,Streptococcus pyogenes [1],1.2 µg/mL
same,MIC,Staphylococcus aureus [2],0.3 µg/mL
same,MIC,Staphylococcus aureus [3],20 µg/mL
same,MIC,Enterococcus faecium,10 µg/mL
same,MIC,Staphylococcus aureus [4],0.15 µg/mL
CO[C@@H]1[C@@H](OC(=O)c2ccc(C)[nH]2)[C@@H](O)[C@H](Oc2ccc3c(O)c(C(N)=O)c(=O)oc3c2C)OC1(C)C,MIC,Streptococcus pyogenes [1],0.15 µg/mL
same,MIC,Staphylococcus aureus [3],2.5 µg/mL
same,MIC,Enterococcus faecium,2.5 µg/mL
same,MIC,Staphylococcus aureus [4],< 0.04 µg/mL
CO[C@@H]1[C@@H](OC(=O)c2ccc(C)[nH]2)[C@@H](O)[C@H](Oc2ccc3c(O)c(NC(=O)c4ccc(O)c(CC=C(C)C)c4)c(=O)oc3c2Cl)OC1(C)C [CHLOROBIOCIN],MIC,Streptococcus pyogenes [1],< 0.04 µg/mL
same,MIC,Staphylococcus aureus [2],< 0.04 µg/mL
same,MIC,Staphylococcus aureus [3],0.15 µg/mL
same,MIC,Staphylococcus aureus [4],< 0.04 µg/mL
same,MIC,[5],< 0.04 µg/mL
CONC(=O)c1c(O)oc2c(C)c(O[C@@H]3OC(C)(C)[C@H](OC)[C@@H](OC(=O)c4ccc(C)[nH]4)[C@H]3O)ccc2c1=O,MIC,Streptococcus pyogenes [1],0.15 µg/mL
same,MIC,Staphylococcus aureus [2],0.08 µg/mL
same,MIC,Staphylococcus aureus [3],5 µg/mL
same,MIC,Enterococcus faecium,2.5 µg/mL
same,MIC,Staphylococcus aureus [4],< 0.04 µg/mL
same,MIC,[5],< 0.04 µg/mL
"COC1[C@@H](OC(N)=O)[C@@H](O)[C@H](Oc2ccc3c(O)c(NC(=O)c4ccc(O)c(CC=C(C)C)c4)c(=O)oc3c2C)OC1(C)C (single isomer, unassigned) [NOVOBIOCIN]",MIC,Staphylococcus aureus [3],20 µg/mL
same,MIC,Streptococcus pyogenes [6],0.15 µg/mL
same,MIC,[7],0.08 µg/mL
same,MIC,Enterococcus faecium,0.3 µg/mL
same,MIC,Staphylococcus aureus [4],< 0.04 µg/mL
CO[C@@H]1[C@@H](OC(=O)c2ccc(C)[nH]2)[C@@H](O)[C@H](Oc2ccc3c(O)c(C(=O)CSC)c(=O)oc3c2C)OC1(C)C,MIC,Streptococcus pyogenes [1],0.3 µg/mL
same,MIC,Staphylococcus aureus [3],5 µg/mL
same,MIC,Enterococcus faecium,5 µg/mL
same,MIC,Staphylococcus aureus [4],< 0.04 µg/mL
same,MIC,[5],0.08 µg/mL
CO[C@@H]1[C@@H](OC(=O)c2ccc(C)[nH]2)[C@@H](O)[C@H](Oc2ccc3c(O)c(C(=O)OCC(C)C)c(=O)oc3c2C)OC1(C)C,MIC,Staphylococcus aureus [2],2.5 µg/mL
same,MIC,Staphylococcus aureus [3],10 µg/mL
same,MIC,Enterococcus faecium,5 µg/mL
same,MIC,Staphylococcus aureus [4],0.08 µg/mL
same,MIC,[5],0.08 µg/mL
CO[C@@H]1[C@@H](OC(=O)c2ccc(C)[nH]2)[C@@H](O)[C@H](Oc2ccc3c(O)c(/C(C)=N/OCCN4CCOCC4)c(=O)oc3c2C)OC1(C)C,MIC,Streptococcus pyogenes [1],1.2 µg/mL
same,MIC,Staphylococcus aureus [2],0.3 µg/mL
same,MIC,Staphylococcus aureus [3],40 µg/mL
same,MIC,Enterococcus faecium,10 µg/mL
same,MIC,Staphylococcus aureus [4],0.15 µg/mL
same,MIC,[5],0.3 µg/mL
CO[C@@H]1[C@@H](OC(=O)c2ccc(C)[nH]2)[C@@H](O)[C@H](Oc2ccc3c(O)c(C(C)=O)c(=O)oc3c2C)OC1(C)C,MIC,Streptococcus pyogenes [1],0.15 µg/mL
same,MIC,Staphylococcus aureus [2],0.15 µg/mL
same,MIC,Staphylococcus aureus [3],5 µg/mL
same,MIC,Enterococcus faecium,2.5 µg/mL
same,MIC,Staphylococcus aureus [4],< 0.04 µg/mL
same,MIC,[5],0.08 µg/mL
CCOC(=O)/C(=N\OC)c1c(O)oc2c(C)c(O[C@@H]3OC(C)(C)[C@H](OC)[C@@H](OC(=O)c4ccc(C)[nH]4)[C@H]3O)ccc2c1=O,MIC,Streptococcus pyogenes [1],0.15 µg/mL
same,MIC,Staphylococcus aureus [3],10 µg/mL
same,MIC,Enterococcus faecium,5 µg/mL
same,MIC,Staphylococcus aureus [4],< 0.04 µg/mL
CO[C@@H]1[C@@H](OC(=O)c2ccc(C)[nH]2)[C@@H](O)[C@H](Oc2ccc3c(O)c(C(=O)NCCO)c(=O)oc3c2C)OC1(C)C,MIC,Streptococcus pyogenes [1],0.15 µg/mL
same,MIC,Staphylococcus aureus [3],2.5 µg/mL
same,MIC,Enterococcus faecium,2.5 µg/mL
same,MIC,Staphylococcus aureus [4],< 0.04 µg/mL
same,MIC,[5],< 0.04 µg/mL
CO/N=C(\C)c1c(O)oc2c(C)c(O[C@@H]3OC(C)(C)[C@H](OC)[C@@H](OC(=O)c4ccc(C)[nH]4)[C@H]3O)ccc2c1=O,MIC,Streptococcus pyogenes [1],0.3 µg/mL
same,MIC,Staphylococcus aureus [2],5 µg/mL
same,MIC,Staphylococcus aureus [3],40 µg/mL
same,MIC,Enterococcus faecium,10 µg/mL
same,MIC,Staphylococcus aureus [4],0.15 µg/mL
same,MIC,[5],0.6 µg/mL
CCOC(=O)c1c(O)oc2c(C)c(O[C@@H]3OC(C)(C)[C@H](OC)[C@@H](OC(=O)c4ccc(C)[nH]4)[C@H]3O)ccc2c1=O,MIC,Streptococcus pyogenes [1],0.3 µg/mL
same,MIC,Staphylococcus aureus [2],2.5 µg/mL
same,MIC,Staphylococcus aureus [3],> 20 µg/mL
same,MIC,Enterococcus faecium,5 µg/mL
same,MIC,Staphylococcus aureus [4],0.3 µg/mL
same,MIC,[5],0.15 µg/mL
CCOCC(=O)c1c(O)oc2c(C)c(O[C@@H]3OC(C)(C)[C@H](OC)[C@@H](OC(=O)c4ccc(C)[nH]4)[C@H]3O)ccc2c1=O,MIC,Streptococcus pyogenes [1],0.3 µg/mL
same,MIC,Staphylococcus aureus [2],0.08 µg/mL
same,MIC,Staphylococcus aureus [3],20 µg/mL
same,MIC,Enterococcus faecium,5 µg/mL
same,MIC,Staphylococcus aureus [4],< 0.04 µg/mL
same,MIC,[5],0.08 µg/mL
CO[C@@H]1[C@@H](OC(=O)c2ccc(C)[nH]2)[C@@H](O)[C@H](Oc2ccc3c(O)c(/C(C)=N/OCCSc4ncc[nH]4)c(=O)oc3c2C)OC1(C)C,MIC,Streptococcus pyogenes [1],0.3 µg/mL
same,MIC,Staphylococcus aureus [2],0.3 µg/mL
same,MIC,Staphylococcus aureus [3],40 µg/mL
same,MIC,Enterococcus faecium,10 µg/mL
same,MIC,Staphylococcus aureus [4],0.3 µg/mL
same,MIC,[5],0.3 µg/mL
